CSC inhib – cancer stem cell inhibition | cancer stem cell-like cells viability, luminescence | inhibition, % at 7.5 µM | 300,000 compounds, 1.1% hits; in the data active = inhibition above about 75%; inconclusive = no clear call, values can overlap the other calls; tested in HMLE shEcad cells
aSyn 5UTR inh – 5' untranslated region of α-synuclein, MLPCN primary screen; alpha-synuclein 5'UTR reporter, inhibitor activity; inhibition, % (tested at 7.5 µM); 300,000 compounds, 0.82% hits; AID 1813; in the data active = inhibition above about 60%; inconclusive = no clear call, values can overlap the other calls;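 note: H4 neuroglioblastoma cells stably carrying SNCA 5'UTR luciferase fusion; 0% = DMSO wells and 100% = positive control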
T cruzi repl – T. cruzi replication inhibition; AID 1885; T. cruzi beta-gal in NIH3T3, luminescence, 90 h; 300,000 compounds, 1.4% hits; inhibition, % (concentration not given with the values);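 active = mean inhibition across valid replicates above about 55%, limit read from the data; inconclusive = mean below that limit but half or more replicates reach it; inactive = mean below it, under half of replicates reach it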;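 note: signal also drops with host cell toxicity which is not excluded here; 0% = plate median of DMSO wells and 100% = zero luminescence signal; higher percent means less beta-gal luminescence so fewer parasites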
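System: mouse NIH/3T3 fibroblasts infected with β-gal-expressing T. cruzi Tulahuen C4 / Input: NIH/3T3 cells, 5,000 per well / Buffer or medium: Low-serum DMEM with 2% FBS / Probe or stimulus: 5000 reporter trypomastigotes per well / Schedule: ≥90 h infection period, 3 h prior cell attachment / Measured by: GalScreen luminescence, 60 min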
Mdm2-MdmX inh – inhibitors of human Mdm2/MdmX interaction. inhibition, % at 8 µM. 330,000 compounds, 3% hits. O15151+Q00987. SaOS-2 split-luciferase Mdm2/MdmX complementation, luminescence;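 active = inhibition of at least 50% at 8 µM in the primary screen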
Target sequence (O15151 whole entry, looked up): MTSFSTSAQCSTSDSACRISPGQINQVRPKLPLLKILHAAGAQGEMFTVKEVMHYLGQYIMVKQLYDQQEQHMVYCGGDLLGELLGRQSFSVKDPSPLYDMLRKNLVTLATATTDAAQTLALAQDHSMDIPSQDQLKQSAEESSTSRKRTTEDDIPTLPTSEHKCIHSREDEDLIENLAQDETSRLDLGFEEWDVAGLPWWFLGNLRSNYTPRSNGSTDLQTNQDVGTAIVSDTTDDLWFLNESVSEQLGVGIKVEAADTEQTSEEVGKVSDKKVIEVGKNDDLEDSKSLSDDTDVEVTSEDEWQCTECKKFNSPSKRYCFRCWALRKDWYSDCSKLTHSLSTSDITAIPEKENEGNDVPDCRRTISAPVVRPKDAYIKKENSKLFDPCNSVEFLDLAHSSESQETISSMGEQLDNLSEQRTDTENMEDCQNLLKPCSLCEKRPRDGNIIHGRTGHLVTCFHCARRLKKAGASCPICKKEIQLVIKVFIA
Target sequence (Q00987 whole entry, looked up): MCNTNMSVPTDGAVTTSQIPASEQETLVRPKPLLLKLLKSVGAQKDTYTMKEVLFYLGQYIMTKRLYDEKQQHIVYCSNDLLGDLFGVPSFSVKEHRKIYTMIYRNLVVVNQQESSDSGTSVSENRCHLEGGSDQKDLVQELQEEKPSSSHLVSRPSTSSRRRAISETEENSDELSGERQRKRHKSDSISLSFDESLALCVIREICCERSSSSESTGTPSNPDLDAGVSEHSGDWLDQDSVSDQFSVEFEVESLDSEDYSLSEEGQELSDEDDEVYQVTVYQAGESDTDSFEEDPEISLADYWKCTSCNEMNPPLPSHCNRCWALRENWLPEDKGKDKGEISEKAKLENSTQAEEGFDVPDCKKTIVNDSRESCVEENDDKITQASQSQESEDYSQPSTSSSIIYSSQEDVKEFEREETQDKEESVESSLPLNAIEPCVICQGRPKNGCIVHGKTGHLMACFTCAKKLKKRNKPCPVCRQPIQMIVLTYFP
SKKanGAS inh – blocks kanamycin growth of S. pyogenes SKKanGAS strain; BacTiter-Glo, 6 h; inhibition, % at 7.5 µM; 300,000 compounds, 1.3% hits;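 active = mean replicate score, as percent of positive control median, at least 50; inconclusive = mean below 50 but one replicate at or above 50; inactive = mean and every replicate below 50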;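 note: strain carries kanamycin resistance gene driven by streptokinase promoter and grows in 40 µg/ml kanamycin; loss of luminescence reflects streptokinase promoter inhibition or plain growth inhibition; 0% = median of DMSO wells and 100% = positive control at its reference dose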
Mdm2-MdmX conf – confirmation of human Mdm2/MdmX interaction inhibitors. shares compounds with Mdm2-MdmX inh. Mdm2-MdmX binding, luminescent assay. inhibition, % at 8 µM. 10,000 compounds, 55% hits. AID 489028; in the data active = inhibition above about 40%
Full FLuc ctr – counter-screen for Mdm2/MdmX inhibitors: full-length luciferase. AID 504607. inhibition, % at 8 µM. 6,200 compounds, 77% hits. shares compounds with Mdm2-MdmX inh. SaOS-2 full-length luciferase counterscreen, luminescence;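 active = mean inhibition at 8 µM reaching about 37%, which flags the compound as non-specific, limit read from the data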;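 note: p53-null SaOS-2 cells with luciferase driven by a doxycycline-inducible promoter; compound on cells about two nights before reading with doxycycline added after day one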
Active calls of the source: *; ? = inconclusive; / = no result given. Shown are actives, neighbours in structure and some others; about 5.4% of the full set was active somewhere.

SMILES | CSC inhib | aSyn 5UTR inh | T cruzi repl | Mdm2-MdmX inh | SKKanGAS inh | Mdm2-MdmX conf | others
Cc1ccc(Cl)cc1N1CCN(CC(=O)Nc2ccc(CN3CCCCC3)cc2)CC1 | -10 | -8 | 55* | 69* | 2 | 43* | Full FLuc ctr=60*
Cc1cnn(-c2cc(N/N=C/c3ccc(F)cc3)ncn2)c1 | -12 | -86 | 15 | 52* | -7 | 42* | Full FLuc ctr=101*
C=CCNC(=O)NC(=O)CN1C(=O)NC(c2ccccc2)(c2ccccc2)C1=O | -10 | 10 | 1 | -2 | 6 | /
CCCCCc1ccc(OCCCC[n+]2ccccc2)c(CCCCC)c1 | 2 | 8 | 49 | 87* | ? | 77* | Full FLuc ctr=25
O=c1o[nH]c(-c2ccccc2)c1-c1ccccc1 | 8 | 12 | / | 14 | 5 | /
CC(C)c1c(C(=O)N/N=C/c2cccc(OCc3ccccc3)c2)nnn1-c1nonc1N | -5 | 4 | -13 | -3 | 81* | /
Cc1noc(C)c1CSc1nnc2n(-c3ccccc3)c(=O)c3ccccc3n12 | 0 | 4 | 15 | 2 | 6 | /
O=C(CC1CS(=O)(=O)CC1CC(=O)Nc1ccc2c(c1)OCCO2)Nc1ccc2c(c1)OCCO2 (stereo unspecified) | 0 | -53 | -6 | 63* | 3 | 77* | Full FLuc ctr=90*
Cn1c(=O)c2c(SCc3cccc(C(F)(F)F)c3)nc(-c3ccco3)nc2n(C)c1=O | 13 | 36 | 12 | 83* | -5 | -9
COc1cc2c(cc1NC(=S)NC(=O)/C=C/c1ccco1)oc1ccccc12 | 14 | -42 | 0 | 50* | 2 | 8
c1csc(-c2cc(N3CCCCC3)c3ccccc3n2)c1 | 58 | 24 | 13 | -4 | 22 | /
COc1ccc(OC)c(NC(=O)CCc2c[nH]c3ccccc23)c1 | 24 | -24 | -12 | -4 | 0 | /
CC(C)(C)c1ccc(-n2nc(C(N)=O)c(O)cc2=O)cc1 | -5 | 19 | -2 | -17 | 5 | /
Cc1cc(C)c2sc(N(CCCN(C)C)C(=O)c3ccc(S(=O)(=O)N4CCc5ccccc5C4)cc3)nc2c1 | 14 | 30 | 47 | 99* | 10 | 99* | Full FLuc ctr=42*
CC(/C=N/NC(=O)c1cc(-c2ccncc2)nc2ccccc12)=C\c1ccco1 | / | 86* | -14 | 63* | -4 | 62* | Full FLuc ctr=97*
COc1cc(/C=C2/CC/C(=C/c3ccc(O)c(OC)c3)C2=O)ccc1O | 48 | -71 | -4 | 31 | ? | /
COC(=O)N1C(=O)[C@](Cc2ccccc2)(c2ccccc2)N1C(=O)OC | 9 | -13 | -12 | 55* | 6 | 25
COc1ccc(O)c(CN2CCCC(N3CCc4ccccc4C3)C2)c1 (stereo unspecified) | / | -3 | 13 | -3 | 0 | /
Oc1ccc(CN2CCC(Cc3ccccc3)CC2)c2cccnc12 | / | 105* | 50 | 73* | -18 | 69* | Full FLuc ctr=69*
O=C(Nc1cccc(Cl)c1)c1cc(N=Nc2ccc([N+](=O)[O-])cc2Cl)ccc1O | 128* | -4 | -2 | 92* | -2 | 97* | Full FLuc ctr=51*
COc1ccccc1N(CCC#N)C(=O)CSc1nnc2ccccn12 | 2 | / | / | 0 | / | /
COc1ccc(CN2CCN(Cc3ccc(C(F)(F)F)cc3)CC2)c(OC)c1 | 60 | -25 | 49 | 32 | 1 | /
Cc1ccccc1NC(=O)CSCc1nc(N)nc(Nc2ccccc2C)n1 | / | 3 | 4 | -8 | 5 | /
COc1cccc(-n2c(SCC(N)=O)nc3c([nH]c4ccccc43)c2=O)c1 | -4 | 13 | 3 | 0 | -1 | /
O=C(c1ccccn1)N1N=C2/C(=C/c3ccc(F)cc3)CCCC2C1c1ccc(F)cc1 (stereo unspecified) | 60 | -1 | 0 | 35 | 11 | /
Cc1c(C(=O)C(=O)NCCCn2ccnc2)c2ccccc2n1C | -34 | 6 | -7 | -16 | -1 | /
Cc1cc(C)c(OCCNCc2ccccc2)c(C)c1 | / | 1 | 5 | 15 | 8 | /
O=C(Cn1cnc2cc([N+](=O)[O-])ccc2c1=O)Nc1cccc(S(=O)(=O)N2CCOCC2)c1 | 0 | 19 | 45 | 61* | 6 | 8
